Published values of several laboratories.
Lines come from different studies, so protocols differ.
Target: Adenosine receptor A1 (ADORA1, Homo sapiens, UniProt P30542)
Residues used in one study (P30542 1-326): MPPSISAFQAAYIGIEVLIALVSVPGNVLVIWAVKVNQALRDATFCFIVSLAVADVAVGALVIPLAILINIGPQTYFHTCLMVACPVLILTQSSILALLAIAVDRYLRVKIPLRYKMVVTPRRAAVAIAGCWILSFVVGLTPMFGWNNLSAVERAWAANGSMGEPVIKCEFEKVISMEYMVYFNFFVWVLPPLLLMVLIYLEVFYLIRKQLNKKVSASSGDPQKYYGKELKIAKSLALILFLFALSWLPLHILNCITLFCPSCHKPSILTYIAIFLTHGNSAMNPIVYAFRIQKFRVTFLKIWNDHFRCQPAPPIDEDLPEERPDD

Compound	test	conditions	inhibition
CC(C)N1CCC[C@H]1CNC(=O)c1cn(C2CCCC2)c(=O)c2c1c1ccccc1n2C	ligand displacement, radioligand	10 µM	-1%
c1ccc(C(NCCNC(c2ccccc2)c2ccccc2)c2ccccc2)cc1	cell-free assay	10 µM	30%
COc1ccc(S(=O)(=O)N2CCCCC2)cc1C	ligand displacement, radioligand	10 µM	< 30%
C[C@H](C(=O)N[C@H]1COc2ccccc2[C@@H]1S(C)(=O)=O)c1ccc(F)cc1	cell-free assay	10 µM	1%
COCc1c(-c2cc3cc(C)cc(OC)c3s2)c2c(N)ncnn2c1CN1CCNC(=O)C1	ligand displacement, radioligand	10 µM	16%
CCSC[C@@]12C[C@@H]1[C@@H](n1cnc3c(NC(C4CCCC4)C4CCCC4)nc(Cl)nc31)[C@H](O)[C@@H]2O	ligand displacement, radioligand	10 µM	54%
O=C(Nc1cccnn1)N1CCN([C@@H]2CCOc3cc(C(F)(F)F)ccc32)CC1	cell-free assay	20 µM	17%
COc1ccc(SC[C@@]23C[C@@H]2[C@@H](n2cnc4c(NC(C5CCCC5)C5CCCC5)nc(Cl)nc42)[C@H](O)[C@@H]3O)cc1OC	ligand displacement, radioligand	10 µM	39%
CCN(CC)CCCC[C@H](NC(=O)[C@H](CC(C)C)NC(=O)[C@H](C)NC(=O)[C@H](Cc1ccccc1)NC(=O)c1ccc(C(C)(C)C)cc1)C(=O)N[C@@H](CO)C(=O)OC	ligand displacement, radioligand	10 µM	4%
CSC[C@@]12C[C@@H]1[C@@H](n1cnc3c(NC(C4CCCC4)C4CCCC4)nc(SC)nc31)[C@H](O)[C@@H]2O	ligand displacement, radioligand	10 µM	15%
CN(CCN1CCC(OC(=O)Nc2ccccc2-c2ccccc2)CC1)C(=O)c1ccc(CN2CCC(C(N)=O)CC2)cc1	ligand displacement, radioligand	1 µM	0%
